How the values were obtained:
A549 [1] = assay: Cell cycle arrest at human A549 cells assessed as accumulation at sub G1 phase at 2 uM after 48 hrs by propidium iodide-staining-based FACS flow cytometric analysis (reference value: 1.02%); type: functional
[2] = Cytotoxicity against human NCI-ADR-RES cells after 48 hrs by MTT assay; type: functional
SNB-75 = assay: Cytotoxicity against human SNB75 cells after 48 hrs by MTT assay; type: functional; details: SNB-75, 48 h
HCT-116 = assay: Cytotoxicity against human HCT116 cells after 48 hrs by MTT assay; type: functional; details: HCT-116, 48 h
RXF 393 = assay: Cytotoxicity against human RXF393 cells after 48 hrs by MTT assay; type: functional; details: RXF 393, 48 h
SF-295 = assay: Cytotoxicity against human SF295 cells after 48 hrs by MTT assay; type: functional; details: SF-295, 48 h
OVCAR-8 = assay: Cytotoxicity against human OVCAR8 cells after 48 hrs by MTT assay; type: functional; details: OVCAR-8, 48 h
SF-268 = assay: Cytotoxicity against human SF268 cells after 48 hrs by MTT assay; type: functional; details: SF-268, 48 h
SK-MEL-5 = assay: Cytotoxicity against human SK-MEL-5 cells after 48 hrs by MTT assay; type: functional; details: SK-MEL-5, 48 h
M14 = assay: Cytotoxicity against human M14 cells after 48 hrs by MTT assay; type: functional; details: M14, 48 h
SF-539 = assay: Cytotoxicity against human SF539 cells after 48 hrs by MTT assay; type: functional; details: SF-539, 48 h
SK-MEL-28 = assay: Cytotoxicity against human SK-MEL-28 cells after 48 hrs by MTT assay; type: functional; details: SK-MEL-28, 48 h
NCI-H226 = assay: Cytotoxicity against human NCI-H226 cells after 48 hrs by MTT assay; type: functional; details: NCI-H226, 48 h
NCI-H23 = assay: Cytotoxicity against human NCI-H23 cells after 48 hrs by MTT assay; type: functional; details: NCI-H23, 48 h
TK-10 = assay: Cytotoxicity against human TK10 cells after 48 hrs by MTT assay; type: functional; details: TK-10, 48 h
NCI-H522 = assay: Cytotoxicity against human NCI-H522 cells after 48 hrs by MTT assay; type: functional; details: NCI-H522, 48 h
SK-MEL-2 = assay: Cytotoxicity against human SK-MEL-2 cells after 48 hrs by MTT assay; type: functional; details: SK-MEL-2, 48 h
CAKI-1 = assay: Cytotoxicity against human Caki1 cells after 48 hrs by MTT assay; type: functional; details: CAKI-1, 48 h
BT-549 = assay: Cytotoxicity against human BT549 cells after 48 hrs by MTT assay; type: functional; details: BT-549, 48 h
KM12 = assay: Cytotoxicity against human KM12 cells after 48 hrs by MTT assay; type: functional; details: KM12, 48 h
A549 [3] = assay: Cytotoxicity against human A549 cells after 48 hrs by MTT assay; type: functional, cell-based; details: A549, 48 h
In short: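 MTT assay: […] were plated in DMEM with 10% FBS and incubated for 24 h at 37 °C under CO2. Compounds diluted in culture medium were added alongside a vehicle control for 48 h. MTT (10 µl of a 5 mg/ml stock) was added for a further 4 h. The supernatant was then removed, the formazan dissolved in DMSO, and absorbance read at 540 nm. IC50 was derived.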

LOX IMVI = assay: Cytotoxicity against human LOXIMVI cells after 48 hrs by MTT assay; type: functional
MDA-MB-435 = assay: Cytotoxicity against human MDA-MB-435 cells after 48 hrs by MTT assay; type: functional; details: MDA-MB-435, 48 h
Malme-3M = assay: Cytotoxicity against human MALME-3M cells after 48 hrs by MTT assay; type: functional
OVCAR-3 = assay: Cytotoxicity against human OVCAR3 cells after 48 hrs by MTT assay; type: functional; details: OVCAR-3, 48 h
HOP-92 = assay: Cytotoxicity against human HOP92 cells after 48 hrs by MTT assay; type: functional; details: HOP-92, 48 h
OVCAR-4 = assay: Cytotoxicity against human OVCAR4 cells after 48 hrs by MTT assay; type: functional; details: OVCAR-4, 48 h
MOLT-4 = assay: Cytotoxicity against human MOLT4 cells after 48 hrs by MTT assay; type: functional; details: MOLT-4, 48 h
UO-31 = assay: Cytotoxicity against human UO31 cells after 48 hrs by MTT assay; type: functional; details: UO-31, 48 h
RPMI-8226 = assay: Cytotoxicity against human RPMI8226 cells after 48 hrs by MTT assay; type: functional; details: RPMI-8226, 48 h

Row | SMILES | Activity (A549 [1]) [%] | GI50 (SNB-75) [nM] | GI50 (HCT-116) [µM] | GI50 (RXF 393) [µM] | GI50 (SF-295) [µM] | GI50 (OVCAR-8) [µM] | GI50 (SF-268) [µM] | GI50 (M14) [nM] | GI50 (SF-539) [nM] | GI50 (NCI-H226) [µM] | GI50 (NCI-H23) [µM] | GI50 (TK-10) [µM] | GI50 (NCI-H522) [nM] | GI50 (SK-MEL-2) [µM] | GI50 (BT-549) [µM] | IC50 (A549 [3]) [nM] | GI50 (Malme-3M) [µM] | GI50 (OVCAR-3) [µM] | GI50 (HOP-92) [nM] | other results
1 | COc1cc(-c2cc(C(=O)Nc3nc4ccccc4s3)nc3cc(-c4ccccc4)nn23)cc(OC)c1OC | 9.05 | 2700 | 4.5 | 6.2 | 10.6 | 5.3 | 4.5 | 2300 | 1300 | 27 | 11.5 | 11.9 | 1900 | 11.2 | 6.3 | 2010 | 12 | 13.3 | 700 | GI50 [2]: 19.6 µM; GI50 (SK-MEL-5): 13.8 µM; GI50 (SK-MEL-28): 3.3 µM; GI50 (CAKI-1): 53.7 µM; GI50 (KM12): 22 µM; GI50 (LOX IMVI): 5.5 µM; GI50 (MDA-MB-435): 2600 nM
2 | O=C(Nc1nc2ccccc2s1)c1cc(-c2ccc(F)cc2)n2nc(-c3ccccc3)cc2n1 | 3.75 | 1700 | 2.7 | 2.5 | 4.1 | 2.1 | 3.8 | 3100 | 2600 | 6.3 | 2.8 | 2.4 | 2500 | 3.1 | 2 | 1940 | 3.7 | 1.9 | 1600 | GI50 (OVCAR-4): 1800 nM; GI50 (MOLT-4): 21 µM; GI50 (UO-31): 1900 nM; GI50 (A549 [3]): 2700 nM; GI50 (RPMI-8226): 5.5 µM

Source: ChEMBL document CHEMBL2384939, “Synthesis of pyrazolo[1,5-a]pyrimidine linked aminobenzothiazole conjugates as potential anticancer agents” (Bioorg Med Chem Lett, 2013)
